Experimental data as given in ChEMBL document CHEMBL1212875, “Improved inhibition of the histone acetyltransferase PCAF by an anacardic acid derivative” (Bioorg Med Chem, 2010).
Active and inactive are the calls of the source. The rule behind the calls is not given here.

Legend:
[1] = biological target: T1, Histone acetyltransferase KAT2B (Homo sapiens, UniProt Q92831); assay: Inhibition of human recombinant histone acetyltransferase PCAF by ELISA
Procedure, shortened: (§1)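 Indirect ELISA. Biotinylated histone H4 peptide (300 nM coating) captured on streptavidin wells. Recombinant human PCAF (240 nM solution) preincubated 15 min with inhibitor in 100 mM HEPES pH 7.4, 0.1% BSA, 0.16% Triton X-100. Reaction started with Ac-CoA (40 µM solution) for 15 min. Detection by anti-acetyl-Lys antibody, HRP secondary, TMB, A450. No-inhibitor wells = 100%, no-Ac-CoA = 0%. Triplicate; DMSO stocks.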

[2] = biological target: T1, Histone acetyltransferase KAT2B; assay: Inhibition of histone acetyltransferase PCAF in human HepG2 cells assessed as decrease in SAHA-induced histone H4 acetylation levels at 60 uM after 24 hrs by Western blotting
Target sequence in this assay (Q92831 whole entry, looked up): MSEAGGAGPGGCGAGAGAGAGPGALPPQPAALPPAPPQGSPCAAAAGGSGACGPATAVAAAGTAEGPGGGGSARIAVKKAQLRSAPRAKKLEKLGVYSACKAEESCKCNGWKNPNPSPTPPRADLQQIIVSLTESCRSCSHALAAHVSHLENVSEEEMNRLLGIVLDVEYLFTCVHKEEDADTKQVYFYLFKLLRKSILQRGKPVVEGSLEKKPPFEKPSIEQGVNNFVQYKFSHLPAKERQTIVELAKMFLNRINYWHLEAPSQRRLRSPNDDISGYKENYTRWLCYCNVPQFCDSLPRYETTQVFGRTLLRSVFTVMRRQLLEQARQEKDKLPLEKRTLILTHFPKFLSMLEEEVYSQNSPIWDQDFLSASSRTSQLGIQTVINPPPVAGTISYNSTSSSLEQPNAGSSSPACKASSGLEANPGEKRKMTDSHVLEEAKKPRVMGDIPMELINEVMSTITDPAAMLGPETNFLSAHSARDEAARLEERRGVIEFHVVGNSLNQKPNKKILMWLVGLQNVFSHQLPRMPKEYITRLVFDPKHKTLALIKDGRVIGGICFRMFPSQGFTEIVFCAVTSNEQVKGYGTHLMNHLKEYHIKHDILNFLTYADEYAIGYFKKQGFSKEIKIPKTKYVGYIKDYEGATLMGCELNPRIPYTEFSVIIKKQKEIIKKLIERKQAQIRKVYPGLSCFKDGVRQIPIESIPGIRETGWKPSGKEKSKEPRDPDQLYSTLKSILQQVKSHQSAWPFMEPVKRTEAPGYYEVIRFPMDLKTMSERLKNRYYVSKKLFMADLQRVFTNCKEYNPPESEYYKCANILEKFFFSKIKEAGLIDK

[3] = biological target: T1, Histone acetyltransferase KAT2B; assay: Inhibition of […] in human HepG2 cells assessed as decrease in SAHA-induced histone H4 acetylation levels at 30 uM after 24 hrs by Western blotting; type: cell-based
Procedure, shortened: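 HepG2 cells in DMEM with 10% heat-inactivated FBS at 37 °C, 5% CO2; grown to ~70% confluency, FBS-starved 16 h, then treated 24 h with 5 µM SAHA plus inhibitor at sub-toxic concentrations. Histones extracted, ~5 µg resolved by SDS-PAGE, immunoblotted with anti-acetyl-histone H4; densitometry with Coomassie loading check. Levels relative to untreated cells (100%), mean ± SEM of three independent experiments.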
Target sequence in this assay (Q92831 whole entry, looked up): as above

[4] = biological target: T1, Histone acetyltransferase KAT2B; assay: Inhibition of human recombinant […] at 1 mM by ELISA; procedure, shortened: as §1
Target sequence in this assay (Q92831 whole entry, looked up): as above

| Compound | inhibition [1] | further results |
| --- | --- | --- |
| COc1ccccc1OCCCc1cccc(O)c1C(=O)O | Active | – |
| CCCCCCCCCCCCCCCc1cc(O)cc(O)c1C(=O)O | Active | – |
| CCCCCCCCCCCCCCOc1cccc(O)c1C(=O)O | Active | – |
| CCCCCCCCCCc1cc(O)cc(O)c1C(=O)O | Active | – |
| CCCCCOc1ccc(/C=C\c2cccc(O)c2C(=O)O)cc1 | – | inhibition [2]: Active; inhibition [3]: Active; IC50 [1]: 662 µM |
| CCCCCCCc1ccc(CCc2cccc(O)c2C(=O)O)cc1 | Active | – |
| CCCCCCCCCCc1cccc(O)c1C(=O)O | Active | – |
| O=C(O)c1c(O)cccc1OCc1ccccc1 | – | inhibition [4]: 20% |
| CCCCCOc1ccc(CCc2cccc(O)c2C(=O)O)cc1 | Active | – |
| C=CC/C=C\C/C=C\CCCCCCCc1cccc(O)c1C(=O)O [ANACARDIC ACID] | Active | inhibition [2]: Active; inhibition [4]: 40%; inhibition [3]: Active; IC50 [1]: 1000 µM |
